Assay results published in article PMC3065953 (Inorganic chemistry, 2011).
Read-outs that look alike come from different tables or passages of the source.

How the values were obtained:
[1] = Cyclic voltammetry in DMF; format: physicochemical; details: for Ep, V vs. Ag/AgCl (peak reduction potential): DMF, 0.1 M (n-Bu4N)PF6, scan rate 100 mV/s; for reduction peak potential: vs. Ag/AgCl, in DMF
[2] = system: human lung carcinoma (A549) cells; experiment: MTT cytotoxicity assay in A549 cells; format: cell-based; details: 72-h exposure, mean ± SD of at least three experiments
Outline: (§1)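 Cells kept in DMEM/10% FBS/1% penicillin-streptomycin at 37 °C, 5% CO2. Seeded 1500 (A549) or 2500 (MRC-5) cells/well, 24 h, then 72 h in fresh medium with graded Pt concentrations. Pt(IV) complexes diluted from 10–20 mM DMSO stocks, reference Pt(II) drug from 2 mM PBS stock. MTT 0.8 mg/mL, 4 h; formazan dissolved in DMSO/10% pH 10.5 glycine buffer; A570. Viability normalized to Pt-free wells; IC50 extrapolated from curves. ≥3 independent experiments in triplicate.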

[3] = system: human normal lung fibroblasts (MRC-5) cells; experiment: MTT cytotoxicity assay in MRC-5 cells; format: cell-based; details: for IC50 / cytotoxicity relative to cisplatin: MRC-5 cells; for IC50: MTT assay, 72-h exposure, mean ± SD of at least three experiments; for factor less cytotoxic in the healthy cells compared to the cancerous cells: MRC-5 vs. A549 IC50
Outline: as §1

[4] = cited from earlier work; for peak potential: in water / aqueous media; for Ep, V vs. Ag/AgCl (peak reduction potential): value in parentheses, aqueous solution
[5] = Cyclic voltammetry in aqueous solution; format: physicochemical; details: value in parentheses, this work (Figure S3)

| SMILES | Ep, V vs. Ag/AgCl (peak reduction potential) [1] [V] | reduction peak potential [1] [mV] | Ep, V vs. Ag/AgCl (peak reduction potential) [5] [V] | IC50 [2] [µM] | IC50 [3] [µM] | peak potential [4] [mV] | Ep, V vs. Ag/AgCl (peak reduction potential) [4] [V] | cytotoxicity relative to cisplatin [3] | factor less cytotoxic in the healthy cells compared to the cancerous cells [3] |
| --- | --- | --- | --- | --- | --- | --- | --- | --- | --- |
| N.N.[Cl][Pt][Cl] [cisplatin, cis-diamminedichloroplatinum(II), reference compound] |  |  |  | 7 ± 2.6 | 4.3 ± 1.3 |  |  |  |  |
| [NH2][Pt]([NH2])([Cl])([Cl])([Cl])[Cl] [Compound 3, cis-[Pt(NH3)2Cl4], reference compound] | −0.45 | −454 |  |  |  | −260 | −0.26 |  |  |
| [NH2][Pt]([NH2])([Cl])([Cl])([O]C(=O)C(F)(F)F)[O]C(=O)C(F)(F)F [Compound 2, c,c,t-[Pt(NH3)2Cl2(O2CCF3)2]] | −0.35 | −345 | 0.01 |  |  |  |  |  |  |
| [NH2][Pt]([NH2])([OH])([OH])([Cl])[Cl] [c,c,t-[Pt(NH3)2Cl2(OH)2]] |  |  |  |  |  | −880 |  |  |  |

Continued, in another order:

| Ep, V vs. Ag/AgCl (peak reduction potential) [1] [V] | reduction peak potential [1] [mV] | Ep, V vs. Ag/AgCl (peak reduction potential) [5] [V] | SMILES | IC50 [2] [µM] | IC50 [3] [µM] | peak potential [4] [mV] | Ep, V vs. Ag/AgCl (peak reduction potential) [4] [V] | cytotoxicity relative to cisplatin [3] | factor less cytotoxic in the healthy cells compared to the cancerous cells [3] |
| --- | --- | --- | --- | --- | --- | --- | --- | --- | --- |
| −0.63 | −625 |  | [NH2][Pt]([NH2])([Cl])([Cl])([O]C(=O)Nc1cccc2ccccc12)[O]C(=O)Nc1cccc2ccccc12 [Compound 11] | 4.3 ± 1.5 | 4.8 ± 0.3 |  |  |  |  |
| −0.72 | −722 |  | CC(=O)[O][Pt]([NH2])([NH2])([Cl])([Cl])[O]C(C)=O [Compound 1, c,c,t-[Pt(NH3)2Cl2(O2CCH3)2], reference compound] |  |  | −635 | −0.64 |  |  |
| −0.85 |  |  | CC(C)(C)NC(=O)[O][Pt]([NH2])([NH2])([Cl])([Cl])[O]C(=O)NC(C)(C)C [Compound 4] | 1 ± 0.3 | 2.8 ± 0.8 |  |  | more toxic | ~2 |
| −0.85 |  |  | [NH2][Pt]([NH2])([Cl])([Cl])([O]C(=O)NC1CCCC1)[O]C(=O)NC1CCCC1 [Compound 5] | 0.6 ± 0.3 | 2.3 ± 0.7 |  |  | more toxic | ~2 |
| −0.72 |  |  | COc1ccc(NC(=O)[O][Pt]([NH2])([NH2])([Cl])([Cl])[O]C(=O)Nc2ccc(OC)cc2)cc1 [Compound 9] | 5.3 ± 2.5 | 9.3 ± 3.2 |  |  |  |  |
